Results from ChEMBL document CHEMBL1155675, “New triterpenoid sulfates from the red alga Tricleocarpa fragilis” (J Nat Prod, 2000).

Columns and labels:
[1] = system: HT-29; experiment: Cytotoxicity against human HT29 cells; format: functional, cell-based
[2] = system: P388; experiment: Cytotoxicity against mouse P388 cells; format: functional, cell-based
[3] = system: A549; experiment: Cytotoxicity against human A549 cells; format: functional, cell-based
[4] = Cytotoxicity against human MEL28 cells; format: functional, cell-based; conditions: SK-MEL-28
[5] = system: Artemia; experiment: Toxicity against brine shrimp assessed as immobilization at 50 ug/ml; format: organism-based; conditions: in vivo
Procedure, shortened: (§1)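 Brine shrimp immobilization was scored in a 96-well plate format and reported as percent immobilization with 90% confidence intervals. Where both monovalent and divalent cation salts of a sulfate were isolated, the divalent cation salt was the one tested.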

[6] = system: Artemia; experiment: Toxicity against brine shrimp assessed as immobilization at 17 ug/ml; format: organism-based; conditions: in vivo; procedure, shortened: as §1

CC(C)=CC(=O)C[C@@H](C)[C@H]1CC[C@@]2(C)[C@@H]3CC[C@H]4C(C)(C)[C@@H](OS(=O)(=O)O)CC[C@@]45C[C@@]35CC[C@]12C
> 10 µg/mL: IC50 [1] | IC50 [2] | IC50 [3] | IC50 [4]

COC(=O)[C@@H]1[C@@H](OS(=O)(=O)O)CC[C@]23C[C@]24CC[C@]2(C)[C@@H]([C@H](C)CC(=O)C=C(C)C)CC[C@@]2(C)[C@@H]4CC[C@@H]13
> 1 µg/mL: IC50 [1] | IC50 [2] | IC50 [3] | IC50 [4]

COC(=O)[C@@H]1[C@@H](OS(=O)(=O)O)CC[C@]2(C)C3=C(CC[C@@H]12)[C@]1(C)CC[C@H]([C@H](C)CC(=O)C=C(C)C)[C@@]1(C)CC3
35.5%: Activity [5]
> 1 µg/mL: IC50 [1] | IC50 [2] | IC50 [3] | IC50 [4]

COC(=O)[C@]1(C)[C@@H](OS(=O)(=O)O)CC[C@]23C[C@]24CC[C@]2(C)[C@@H]([C@H](C)CC(=O)C=C(C)C)CC[C@@]2(C)[C@@H]4CC[C@@H]13
> 10 µg/mL: IC50 [1] | IC50 [2] | IC50 [3] | IC50 [4]

COC(=O)[C@@H]1[C@@H](OS(=O)(=O)O)CC[C@]23C[C@]24CC[C@]2(C)[C@@H]([C@H](C)C[C@@H](O)C=C(C)C)CC[C@@]2(C)[C@@H]4CC[C@@H]13
39.1%: Activity [5]
> 1 µg/mL: IC50 [1] | IC50 [2] | IC50 [3] | IC50 [4]

CC(C)=C[C@H](O)C[C@@H](C)[C@H]1CC[C@@]2(C)[C@@H]3CC[C@H]4[C@](C)(CO)[C@@H](OS(=O)(=O)O)CC[C@@]45C[C@@]35CC[C@]12C
47.1%: Activity [6]
> 10 µg/mL: IC50 [1] | IC50 [2] | IC50 [3] | IC50 [4]

COC(=O)[C@]1(C)[C@@H](OS(=O)(=O)[O-])CC[C@]23C[C@]24CC[C@]2(C)[C@@H]([C@H](C)CC(=O)C=C(C)C)CC[C@@]2(C)[C@@H]4CC[C@@H]13.COC(=O)[C@]1(C)[C@@H](OS(=O)(=O)[O-])CC[C@]23C[C@]24CC[C@]2(C)[C@@H]([C@H](C)CC(=O)C=C(C)C)CC[C@@]2(C)[C@@H]4CC[C@@H]13.[Ca+2]
> 10 µg/mL: IC50 [1] | IC50 [2] | IC50 [3] | IC50 [4]

COC(=O)[C@]1(C)[C@@H](OS(=O)(=O)O)CC[C@]23C[C@]24CC[C@]2(C)[C@@H]([C@H](C)C[C@@H](O)C=C(C)C)CC[C@@]2(C)[C@@H]4CC[C@@H]13
55.7%: Activity [6]
> 10 µg/mL: IC50 [1] | IC50 [2] | IC50 [3] | IC50 [4]

COC(=O)[C@]1(C)[C@@H](OS(=O)(=O)[O-])CC[C@]23C[C@]24CC[C@]2(C)[C@@H]([C@H](C)CC(=O)C=C(C)C)CC[C@@]2(C)[C@@H]4CC[C@@H]13.COC(=O)[C@]1(C)[C@@H](OS(=O)(=O)[O-])CC[C@]23C[C@]24CC[C@]2(C)[C@@H]([C@H](C)CC(=O)C=C(C)C)CC[C@@]2(C)[C@@H]4CC[C@@H]13.[Mg+2]
> 10 µg/mL: IC50 [1] | IC50 [2] | IC50 [3] | IC50 [4]

CC(C)=CC(=O)C[C@@H](C)[C@H]1CC[C@@]2(C)[C@@H]3CC[C@H]4[C@](C)(CO)[C@@H](OS(=O)(=O)O)CC[C@@]45C[C@@]35CC[C@]12C
> 2 µg/mL: IC50 [1] | IC50 [2] | IC50 [3] | IC50 [4]

COC(=O)[C@]1(C)[C@@H](OS(=O)(=O)[O-])CC[C@]23C[C@]24CC[C@]2(C)[C@@H]([C@H](C)CC(=O)C=C(C)C)CC[C@@]2(C)[C@@H]4CC[C@@H]13.[Na+]
> 10 µg/mL: IC50 [1] | IC50 [2] | IC50 [3] | IC50 [4]

COC(=O)[C@@H]1[C@@H](OS(=O)(=O)O)CC[C@]2(C)C3=C(CC[C@@H]12)[C@]1(C)CC[C@H]([C@H](C)C[C@@H](O)C=C(C)C)[C@@]1(C)CC3
> 2 µg/mL: IC50 [1] | IC50 [2] | IC50 [3] | IC50 [4]

CC(C)=C[C@H](O)C[C@@H](C)[C@H]1CC[C@@]2(C)[C@@H]3CC[C@H]4C(C)(C)[C@@H](OS(=O)(=O)O)CC[C@@]45C[C@@]35CC[C@]12C
> 2 µg/mL: IC50 [1] | IC50 [2] | IC50 [3] | IC50 [4]
